What was measured:
[1] = tested on: human stem-cell-derived motor neurons carrying the ALS-causing SOD1^A4V mutation; assay: Motor neuron CPA survival assay, SOD1^A4V ALS motor neurons; details: for maximum efficacy compared with compound 1 / neuroprotection in CPA survival assay / concentrations that completely blocked the effects of CPA treatment: CPA-treated SOD1^A4V motor neurons; for EC50: Homo sapiens, Neuron, 72 h, read-out: EC50 in motor neuron survival assay
[2] = tested on: mouse stem cell-derived motor neurons; details: CPA-treated; ref Thams et al., 2019; cited from earlier work
[3] = tested on: motor neurons differentiated from human induced pluripotent stem cells derived from a healthy patient; assay: Motor neuron CPA survival assay, healthy-patient iPSC-derived motor neurons; type: cell-based; details: for rescue of CPA toxicity / neuroprotection: CPA-treated healthy human motor neurons, 72 h; for concentrations toxic to motor neurons in the absence of CPA: without CPA
JNK pathway = assay: Western blots of JNK pathway in CPA-treated motor neurons; type: cell-based, mouse; details: western blot, Fig. S2
How it was run: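 Day-6 embryoid bodies from mouse ES cells (HB9::GFP reporter, human SOD1 transgene; RA 1 μM + SAG 0.5 μM) were given CPA 10 μM plus test compound 0.5 μM for 4 h, then lysed in HEPES/Triton/SDS buffer. Immunoblots used phospho-JNK (Thr183/Tyr185), phospho-c-Jun (Ser63), phospho-MKK4 (Ser257), total proteins and cleaved caspase 3 at 1:1000, with GAPDH at 1:3000. Signals normalised to GAPDH, phospho to total, and expressed as % of CPA; n = 2 differentiations; unpaired two-tailed t-tests.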

In the case of `CN1CCN(Cc2ccc(-c3cnc4[nH]cc(-c5cccc(F)c5)c4c3)cc2)CC1` [7y, 3-(3-Fluorophenyl)-5-(4-((4-methylpiperazin-1-yl)methyl)phenyl)-1H-pyrrolo[2,3-b]pyridine], the “maximum efficacy compared with compound 1” value [1] is reported as “greater maximum efficacy than compound 1”.

For `COC(=O)[C@@]1(O)C[C@H]2O[C@]1(C)n1c3ccccc3c3c4c(c5c6ccccc6n2c5c31)C(=O)NC4` [K252a], the “protection of motor neurons from ER stress” value (shortened to “protection of motor neurons”) [2] is listed as “protect motor neurons from ER stress”.

`CN1CCN(Cc2ccc(-c3cnc4[nH]cc(-c5ccc(N)nc5)c4c3)cc2)CC1` [7m, 5-(5-(4-((4-Methylpiperazin-1-yl)methyl)phenyl)-1H-pyrrolo[2,3-b]pyridin-3-yl)pyridin-2-amine] showed an EC50 [1] of under 220 nM.

For `Cc1nc(Nc2cnn(C3CCNCC3)c2)nc2c1N(C)C(=O)c1cc3ccccc3cc1N2C` [HTH 01–015], the “rescue of CPA toxicity / neuroprotection” value [3] was “did not rescue CPA toxicity” and the “concentrations toxic to motor neurons in the absence of CPA” value [3] was “above 2 μM”.

In the case of `Cc1cc(-c2c[nH]c3ncc(-c4ccc(CN5CCN(C)CC5)cc4)cc23)cnc1N` [7l, 3-Methyl-5-(5-(4-((4-methylpiperazin-1-yl)methyl)phenyl)-1H-pyrrolo[2,3-b]pyridin-3-yl)pyridin-2-amine], the “maximum efficacy compared with compound 1” value [1] is reported as “greater maximum efficacy than compound 1” and the EC50 [1] is reported as under 220 nM.

With `CN1CCN(Cc2ccc(-c3cnc4[nH]cc(-c5cccc6c5oc5ccccc56)c4c3)cc2)CC1` [7c, 3-(Dibenzo[b,d]furan-4-yl)-5-(4-((4-methylpiperazin-1-yl)methyl)phenyl)-1H-pyrrolo[2,3-b]pyridine] the “neuroprotection in CPA survival assay” value [1] was “completely ineffective”.

In the case of `CN1CCN(Cc2ccc(-c3cnc4[nH]cc(-c5ccc6[nH]ncc6c5)c4c3)cc2)CC1` [7v, 5-(5-(4-((4-Methylpiperazin-1-yl)methyl)phenyl)-1H-pyrrolo[2,3-b]pyridin-3-yl)-1H-indazole], the “maximum efficacy compared with compound 1” value [1] is reported as “greater maximum efficacy than compound 1” and the EC50 [1] is reported as under 220 nM.

With `CN1CCN(Cc2ccc(-c3cnc4[nH]cc(-c5cccc(N)c5)c4c3)cc2)CC1` [7h, 3-(5-(4-((4-Methylpiperazin-1-yl)methyl)phenyl)-1H-pyrrolo[2,3-b]pyridin-3-yl)aniline] the “maximum efficacy compared with compound 1” value [1] was “greater maximum efficacy than compound 1” and the EC50 [1] was under 220 nM.

In the case of `Cn1c2ccccc2c2c3c(c4c5ccccc5n(CCC#N)c4c21)CNC3=O` [Gö6976], the “protection of motor neurons” value [2] is given as “protect motor neurons from ER stress”.

With `CNC(=O)Nc1ccc(-c2c[nH]c3ncc(-c4ccc(CN5CCN(C)CC5)cc4)cc23)cc1` [7am, 1-Methyl-3-(4-(5-(4-((4-methylpiperazin-1-yl)methyl)phenyl)-1H-pyrrolo[2,3-b]pyridin-3-yl)phenyl)urea] the “maximum efficacy compared with compound 1” value [1] was “greater maximum efficacy than compound 1”.

With `Nc1ccc(-c2cnc(N)c(-c3ccc(Cl)cc3)c2)cn1` [PF-6260933] the “rescue of CPA toxicity / neuroprotection” value [3] was “neuroprotective”.

With `CN1CCN(Cc2ccc(-c3cnc4[nH]cc(-c5cccc6[nH]ncc56)c4c3)cc2)CC1` [7aa, 4-(5-(4-((4-Methylpiperazin-1-yl)methyl)phenyl)-1H-pyrrolo[2,3-b]pyridin-3-yl)-1H-indazole] the “maximum efficacy compared with compound 1” value [1] was “greater maximum efficacy than compound 1” and the EC50 [1] was under 220 nM.

With `CN1CCN(Cc2ccc(-c3cnc4[nH]cc(-c5cccc(NC(=O)NCc6ccco6)c5)c4c3)cc2)CC1` [7ay, 1-(Furan-2-ylmethyl)-3-(3-(5-(4-((4-methylpiperazin-1-yl)methyl)phenyl)-1H-pyrrolo[2,3-b]pyridin-3-yl)phenyl)urea] the “neuroprotection in CPA survival assay” value [1] was “completely ineffective”.

With `O[C@@H]1CCN(Cc2ccc(-c3cnc4[nH]cc(-c5cccc(F)c5)c4c3)cc2)C1` [12i, (R)-1-(4-(3-(3-Fluorophenyl)-1H-pyrrolo[2,3-b]pyridin-5-yl)benzyl)pyrrolidin-3-ol] the “inhibition of JNK pathway components” value (JNK pathway) was “effectively inhibit the same JNK pathway components as compound 1” and the “concentrations that completely blocked the effects of CPA treatment” value [1] was under 0.3 µM.

With `CNC(=O)Nc1cccc(-c2c[nH]c3ncc(-c4ccc(CN5CCN(C)CC5)cc4)cc23)c1` [7ak, 1-Methyl-3-(3-(5-(4-((4-methylpiperazin-1-yl)methyl)phenyl)-1H-pyrrolo[2,3-b]pyridin-3-yl)phenyl)urea] the “maximum efficacy compared with compound 1” value [1] was “greater maximum efficacy than compound 1”.

For `CN1CCN(Cc2ccc(-c3cnc4[nH]cc(-c5ccccc5)c4c3)cc2)CC1` [7ac, 5-(4-((4-Methylpiperazin-1-yl)methyl)phenyl)-3-phenyl-1H-pyrrolo[2,3-b]pyridine], the “maximum efficacy compared with compound 1” value [1] was “greater maximum efficacy than compound 1”.

For `O=C1Cc2c([nH]c3ccc(Br)cc23)-c2ccccc2N1` [kenpaullone], the “protection of motor neurons” value [2] is listed as “protect motor neurons from ER stress”.

With `OCCN1CCN(Cc2ccc(-c3cnc4[nH]cc(-c5cccc(F)c5)c4c3)cc2)CC1` [12h, 2-(4-(4-(3-(3-Fluorophenyl)-1H-pyrrolo[2,3-b]pyridin-5-yl)benzyl)piperazin-1-yl)ethan-1-ol] the “inhibition of JNK pathway components” value (JNK pathway) was “effectively inhibit the same JNK pathway components as compound 1” and the “concentrations that completely blocked the effects of CPA treatment” value [1] was under 0.3 µM.

With `CCC(=O)Nc1cccc(Oc2nc(Nc3ccc(N4CCN(C)CC4)cc3OC)ncc2Cl)c1` [WZ4003] the “rescue of CPA toxicity / neuroprotection” value [3] was “did not rescue CPA toxicity” and the “concentrations toxic to motor neurons in the absence of CPA” value [3] was “above 2 μM”.

For `CN1CCN(Cc2ccc(-c3cnc4[nH]cc(-c5cccc([N+](=O)[O-])c5)c4c3)cc2)CC1` [7p, 5-(4-((4-Methylpiperazin-1-yl)methyl)phenyl)-3-(3-nitrophenyl)-1H-pyrrolo[2,3-b]pyridine], the “maximum efficacy compared with compound 1” value [1] was “greater maximum efficacy than compound 1”.

With `O=C1Cc2c([nH]c3ccc([N+](=O)[O-])cc23)-c2ccccc2N1` [alsterpaullone] the “rescue of CPA toxicity / neuroprotection” value [3] was “more potent than kenpaullone”.

For `CN1CCN(Cc2ccc(-c3cnc4[nH]cc(-c5ccc(N)cc5)c4c3)cc2)CC1` [7e, 4-(5-(4-((4-Methylpiperazin-1-yl)methyl)phenyl)-1H-pyrrolo[2,3-b]pyridin-3-yl)aniline], the “maximum efficacy compared with compound 1” value [1] was “greater maximum efficacy than compound 1”.

With `COC(=O)Nc1cccc(-c2c[nH]c3ncc(-c4ccc(CN5CCN(C)CC5)cc4)cc23)c1` [7al, Methyl (3-(5-(4-((4-methylpiperazin-1-yl)methyl)phenyl)-1H-pyrrolo[2,3-b]pyridin-3-yl)phenyl)carbamate] the “maximum efficacy compared with compound 1” value [1] was “greater maximum efficacy than compound 1”.

With `O[C@@H]1CCN(Cc2ccc(-c3cnc4[nH]cc(-c5cccc(Cl)c5)c4c3)cc2)C1` [12l, (R)-1-(4-(3-(3-Chlorophenyl)-1H-pyrrolo[2,3-b]pyridin-5-yl)benzyl)pyrrolidin-3-ol] the “inhibition of JNK pathway components” value (JNK pathway) was “effectively inhibit the same JNK pathway components as compound 1” and the “concentrations that completely blocked the effects of CPA treatment” value [1] was under 0.3 µM.

For `CN1CC2CCC(C1)N2Cc1ccc(-c2cnc3[nH]cc(-c4cccc(Cl)c4)c3c2)cc1` [12f, 3-(3-Chlorophenyl)-5-(4-((3-methyl-3,8-diazabicyclo[3.2.1]octan-8-yl)methyl)phenyl)-1H-pyrrolo[2,3-b]pyridine], the EC50 [1] was 110 nM and the “concentrations at which compound was toxic” value ([1]; motor neuron survival assay) was “above 0.3 μM”.

— paper PMC7253076 (Cell chemical biology, 2019)
